Measurements from PubChem BioAssay.
The source made the active and inactive calls.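 Rule for the calls, unless noted: active = inhibition above 20% together with a positive visual image hit; inconclusive = visual image hit but inhibition not above 20%; inactive = no visual image hit.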

Key:
[1] = inhibitors of TNFa-induced NFkB p65 translocation, primary screen, imaging, HUVEC, MLSMR starter and 10KST1 sets (AID 438); conditions: HUVEC TNFa-induced p65 nuclear translocation; cell count: measured here: nuclei count (cytotoxicity indicator), at 2.08 µM unless noted; inhibition: at 2 µM, stronger effect = higher value unless noted;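 note: compound added about 3h40 before a 20 min TNFalpha stimulation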;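 for inhibition: signal is the nuclear over cytoplasmic p65 intensity ratio per well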
[2] = reduction of polyQ htt aggregates in cells – imaging, exon1htt(103Q)mCFP cells, high-content imaging, primary screen (AID 483;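 active = visual image review flags a hit and inhibition of aggregation exceeds 20%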;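 note: compound exposure lasted 3 days before fixation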;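 for nuclei count: percent of the per-plate median nuclei count of sample wells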); conditions: exon1htt(103Q)mCFP cell line, aggregate imaging, at 2 µM; inhibition of aggregation: stronger effect = higher value; nuclei count: measured here: cell count, toxicity
[3] = endothelial E-selectin expression blockers – imaging, HUVEC, immunofluorescence, MLSMR starter and 10KST1 sets, primary screen (AID 487;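 active = visually confirmed hit in the image check and inhibition above 20%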;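 for inhibition: signal is fraction of cell area covered by stained E-selectin grains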;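 for nuclei count: 100% = median nuclei count of all wells on the same plate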); conditions: HUVEC TNFalpha-induced E-selectin immunofluorescence imaging, at 2 µM; inhibition: stronger effect = higher value; nuclei count: measured here: cell number, toxicity
[4] = target: Voltage-gated potassium channel subunit beta-2 (Rattus norvegicus) (UniProt P62483); assay: inhibitors of rat Kvbeta2 reductase activity – biochemical, NADPH fluorescence, primary screen (AID 622;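 active = fluorescence slope higher than the sample average by over 3 SD, cut at about -0.22 in these data, passing the limit was not always enough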;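 note: slope of raw intensity against log time taken from 70 to 1610 s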); conditions: recombinant KvBeta, 4-cyanobenzaldehyde reduction, at 10 µM, stronger effect = higher value
Voltage-gated potassium channel subunit beta-2 (Rattus norvegicus), sequence (P62483 whole entry, looked up): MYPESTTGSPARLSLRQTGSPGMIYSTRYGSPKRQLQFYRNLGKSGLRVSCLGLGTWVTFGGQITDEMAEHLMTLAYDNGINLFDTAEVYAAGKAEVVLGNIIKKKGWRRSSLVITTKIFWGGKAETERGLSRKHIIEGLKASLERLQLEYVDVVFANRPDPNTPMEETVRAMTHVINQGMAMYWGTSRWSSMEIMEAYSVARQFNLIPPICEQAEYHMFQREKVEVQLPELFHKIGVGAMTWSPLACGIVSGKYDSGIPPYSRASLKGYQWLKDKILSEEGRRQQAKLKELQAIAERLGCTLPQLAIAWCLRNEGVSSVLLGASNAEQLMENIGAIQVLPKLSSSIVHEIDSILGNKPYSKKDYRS

[5] = target: Voltage-gated potassium channel subunit beta-2 (Rattus norvegicus) (UniProt P62483); assay: enhancers of rat Kvbeta2 NADPH turnover – biochemical, NADPH fluorescence, primary screen (AID 623;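 active = NADPH fluorescence slope more negative than the mean of all samples by about 3 SD, 99.7% confidence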;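 note: fluorescence intensity change per second fitted from 20 to 320 s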); conditions: Recombinant KvBeta, NADPH fluorescence decrease slope, 10 min; at 10 µM; stronger effect = lower value
[6] = target: Muscarinic acetylcholine receptor M4 (Homo sapiens) (UniProt P08173); assay: M4-linked GIRK flux change, two-sided – cell-based, HEK293 M4/GIRK, thallium flux, BTC-AM, M4 allosteric agonist project, primary screen (AID 625;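 active = fluorescence slope after compound addition differing from the mean of all tested samples at 99.7% confidence, mostly higher but some lower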;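 note: thallium influx through GIRK channels coupled to M4 in HEK293 cells with BTC-AM dye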); conditions: at 10 µM, actives lie on both sides
Muscarinic acetylcholine receptor M4 (Homo sapiens), sequence (P08173 whole entry, looked up): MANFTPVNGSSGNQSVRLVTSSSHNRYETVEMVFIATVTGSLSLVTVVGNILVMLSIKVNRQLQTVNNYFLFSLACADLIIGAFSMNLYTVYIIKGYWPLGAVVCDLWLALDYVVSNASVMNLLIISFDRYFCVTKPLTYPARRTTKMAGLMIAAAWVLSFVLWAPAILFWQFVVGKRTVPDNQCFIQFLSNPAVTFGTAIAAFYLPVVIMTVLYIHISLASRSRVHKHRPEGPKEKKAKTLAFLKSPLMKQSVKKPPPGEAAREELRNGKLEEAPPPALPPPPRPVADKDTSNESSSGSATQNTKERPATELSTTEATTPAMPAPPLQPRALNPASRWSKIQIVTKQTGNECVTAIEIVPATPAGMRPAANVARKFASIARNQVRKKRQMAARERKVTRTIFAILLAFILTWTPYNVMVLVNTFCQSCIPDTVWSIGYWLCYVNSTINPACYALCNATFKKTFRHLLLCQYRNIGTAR
Summary of the method: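 Material: HEK293 cells with M4 receptor and GIRK channels; Times: cells overnight at 37 °C, BTC-AM loading 1 h, reads 2 min total; Technique: kinetic BTC-AM fluorescence sampled at 1 Hz, 10 s pre-addition baseline; Read-out basis: slope over 15–24 s of trace normalized to starting intensity; Controls: carbachol positive, DMSO negative.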

[7] = blockers of RIG-like receptor reporter activation – cell-based, Sendai virus stimulus, luciferase, 10K MLSCN set, TLR/RLR signaling modifier project, primary screen (AID 602276;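 active = inhibition at or above 50% at 10 µM; inactive = inhibition below 50%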;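 note: firefly luciferase from ISG56 promoter only with Renilla not read in this screen; 0% = Sendai virus plus DMSO and 100% = medium plus DMSO without virus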); conditions: HEK293 RL24 IRF3 luciferase reporter, at 10 µM, stronger effect = higher value
[8] = TLR3 IRF3 reporter activation blockers – cell-based, poly I:C stimulus, luciferase, 10K MLSCN set, primary screen (AID 602277;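 active = inhibition of the reporter signal at or above 50%; inactive = inhibition below 50%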); conditions: HEK293-TLR3 RL24 IRF3 luciferase reporter, at 10 µM, stronger effect = higher value
[9] = loss of swimming-algae plug formation – whole organism, Chlamydomonas reinhardtii, WT vs cilia-less mutant, absorbance, 96-well, primary screen (AID 463189;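 active = inhibition at or above 50% relative to wild type and mutant plate controls; inactive = inhibition below 50%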;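 note: 0% = wild type cc124 cells in DMSO and 100% = ciliumless bld1 mutant cells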); conditions: Chlamydomonas reinhardtii gravitaxis, OD600 absorbance, 2 days; at 10 µM; stronger effect = higher value

With `NC(=O)CSP(=O)(c1ccccc1)c1ccccc1` the cell count [1] was 427, the inhibition [1] was -3.5% (inactive) and the inhibition of aggregation [2] was 4.2% (inactive). For the same compound, the nuclei count [2] was 110%, the inhibition [3] was -31.5% (inactive) and the nuclei count [3] was 105%. The fluorescence slope [4] was -0.541 (inactive), the NADPH fluorescence slope [5] was -3.8e-05 (inactive) and the fluorescence slope [6] was 0.00487 (inactive). The inhibition [7] was 6.33% (inactive) and the inhibition [8] was 18.3% (inactive).

In the case of `O=C(C1CCCN(S(=O)(=O)c2cccc3nsnc23)C1)N1CCC2(CC1)OCCO2` (configuration not stated), the cell count [1] is reported as 815, the inhibition [1] is reported as -0.7% (inactive) and the inhibition of aggregation [2] is reported as 10.6% (inactive). For the same compound, the nuclei count [2] was 96.6%, the inhibition [3] was -154% (inactive) and the nuclei count [3] was 125%. For the same compound, the fluorescence slope [4] was -0.322 (inactive), the NADPH fluorescence slope [5] was -2.9e-05 (inactive) and the fluorescence slope [6] was 0.00517 (inactive). For the same compound, the inhibition [7] was 16.9% (inactive) and the inhibition [8] was 1.28% (inactive).

For `COc1ccc(C2NCc3ccc4c(c3-n3cccc32)OCO4)cc1O` (configuration not stated), the cell count [1] was 479, the inhibition [1] was 9.5% (inactive) and the inhibition of aggregation [2] was -349% (inactive). For the same compound, the nuclei count [2] was 0.8%, the inhibition [3] was -140% (inactive) and the nuclei count [3] was 99%. For the same compound, the fluorescence slope [4] was -0.458 (inactive), the NADPH fluorescence slope [5] was -4.4e-05 (inactive) and the fluorescence slope [6] was 0.00468 (inactive). For the same compound, the inhibition [7] was 27.9% (inactive) and the inhibition [8] was 83% (active).

For `CC1(C)CC(=O)C=C(NCCN2CCN(C(=O)Cc3ccc(Cl)cc3)CC2)C1`, the cell count [1] was 706, the inhibition [1] was -4.2% (inactive) and the inhibition of aggregation [2] was 3% (inactive). The nuclei count [2] was 120%, the inhibition [3] was -80.1% (inactive) and the nuclei count [3] was 109%. The fluorescence slope [4] was -0.463 (inactive), the NADPH fluorescence slope [5] was -4.2e-05 (inactive) and the fluorescence slope [6] was 0.00475 (inactive). The inhibition [7] was 16.3% (inactive) and the inhibition [8] was 9.81% (inactive).

With `Cc1cccc(-n2c(-c3ccco3)nc3ccccc3c2=O)n1` the cell count [1] was 344, the inhibition [1] was -2.8% (inactive) and the inhibition of aggregation [2] was 3.4% (inactive). The nuclei count [2] was 97.9%, the inhibition [3] was 20.8% (inactive) and the nuclei count [3] was 83.8%. The fluorescence slope [4] was -0.368 (inactive), the NADPH fluorescence slope [5] was 7.6e-06 (inactive) and the fluorescence slope [6] was 0.00556 (inactive). For the same compound, the inhibition [7] was -11.4% (inactive) and the inhibition [8] was -10.7% (inactive).

In the case of `COc1ccccc1OCCCn1cc(C(=O)c2ccco2)c2ccccc21`, the cell count [1] is reported as 596, the inhibition [1] is reported as -2.5% (inactive) and the inhibition of aggregation [2] is reported as -12.2% (inactive). The nuclei count [2] was 101%, the inhibition [3] was -29.4% (inactive) and the nuclei count [3] was 111%. The fluorescence slope [4] was -0.309 (inactive), the NADPH fluorescence slope [5] was -2.9e-06 (inactive) and the fluorescence slope [6] was 0.00746 (inactive). For the same compound, the inhibition [7] was -22.2% (inactive) and the inhibition [8] was -81.2% (inactive).

With `Nc1ccccc1C(=O)OC1CSC1` the cell count [1] was 621, the inhibition [1] was -8.7% (inactive) and the inhibition of aggregation [2] was -13.4% (inactive). For the same compound, the nuclei count [2] was 102%, the inhibition [3] was -29.1% (inactive) and the nuclei count [3] was 93.5%. For the same compound, the fluorescence slope [4] was -0.559 (inactive), the NADPH fluorescence slope [5] was -2.7e-06 (inactive) and the fluorescence slope [6] was 0.00479 (inactive). The inhibition [7] was 20.2% (inactive) and the inhibition [8] was 15% (inactive).

With `CCOC(=O)c1cccc([P+](=O)O)c1` the cell count [1] was 570, the inhibition [1] was 0% (inactive) and the inhibition of aggregation [2] was 1.9% (inactive). The nuclei count [2] was 95.2%, the inhibition [3] was -41.6% (inactive) and the nuclei count [3] was 106%. For the same compound, the fluorescence slope [4] was -0.582 (inactive), the NADPH fluorescence slope [5] was -3.4e-05 (inactive) and the fluorescence slope [6] was 0.00773 (inactive). The inhibition [7] was -12.3% (inactive) and the inhibition [8] was -3.34% (inactive).

With `O=C(CN1C(=O)CN=C(c2ccccc2)c2ccccc21)NCc1ccco1` the cell count [1] was 519, the inhibition [1] was -2.9% (inactive) and the inhibition of aggregation [2] was -13.4% (inactive). For the same compound, the nuclei count [2] was 99.4%, the inhibition [3] was -66.7% (inactive) and the nuclei count [3] was 142%. The fluorescence slope [4] was -0.571 (inactive), the NADPH fluorescence slope [5] was -6.4e-05 (inactive) and the fluorescence slope [6] was 0.00595 (inactive). For the same compound, the inhibition [7] was -12.7% (inactive) and the inhibition [8] was -12.1% (inactive).

In the case of `O=C(Cc1ccc(Cl)c(Cl)c1)N1CCCCC1CN1CCCC1` (configuration not stated), the inhibition [9] is reported as 1.42% (inactive).

In the case of `CCOC(=O)C(O)(c1ccc(N(CC)C(=O)OC)cc1)C(F)(F)F` (configuration not stated), the cell count [1] is reported as 614, the inhibition [1] is reported as -6.1% (inactive) and the inhibition of aggregation [2] is reported as -9.5% (inactive). For the same compound, the nuclei count [2] was 91.2%, the inhibition [3] was -140% (inactive) and the nuclei count [3] was 111%. For the same compound, the fluorescence slope [4] was -0.425 (inactive), the NADPH fluorescence slope [5] was -0.000455 (inactive) and the fluorescence slope [6] was 0.00401 (inactive). For the same compound, the inhibition [7] was 13.7% (inactive) and the inhibition [8] was 13.7% (inactive).

For `CSc1ccc(CNC2CN3CCC2CC3)cc1` (configuration not stated), the cell count [1] was 350, the inhibition [1] was 0.2% (inactive) and the inhibition of aggregation [2] was -0.6% (inactive). For the same compound, the nuclei count [2] was 103%, the inhibition [3] was 32.3% (inactive) and the nuclei count [3] was 102%. The fluorescence slope [4] was -0.421 (inactive), the NADPH fluorescence slope [5] was -9.5e-05 (inactive) and the fluorescence slope [6] was 0.00514 (inactive). For the same compound, the inhibition [7] was 12.2% (inactive) and the inhibition [8] was 24.5% (inactive).
